Experimental data reported in ChEMBL document CHEMBL2157900, “Design, synthesis and in vitro activities on anti-platelet aggregation of 4-methoxybenzene-1,3-isophthalamides” (Bioorg Med Chem Lett, 2012).

Columns and labels:
[1] = Antiplatelet activity against rat platelet rich plasma assessed as inhibition of ADP-induced platelet aggregation after 2 mins by Born test method; assay type: functional
Method in brief: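 Rat blood was collected into 3.8% sodium citrate (1:9, v/v). Platelet-rich plasma was obtained by centrifugation at room temperature for 10 min (500–800 rpm). Platelet-poor plasma, made by spinning PRP at room temperature for 15 min (3000 rpm), set zero. Compound was incubated with PRP for 2 min, then aggregation was stimulated with ADP and read on an aggregometer. Results are given as percentage inhibition and IC50.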

[2] = system: Platelet; test: Ratio of picotamide IC50 to compound IC50 for rat platelet rich plasma assessed as inhibition of ADP-induced platelet aggregation; assay type: functional

SMILES | IC50 [1] | Ratio IC50 [2]
COc1ccc(C(=O)Nc2ccccc2F)cc1C(=O)Nc1ccccc1F | 860 nM | 
COc1ccc(C(=O)Nc2ccccc2Br)cc1C(=O)Nc1ccccc1Br | 660 nM | 
COc1ccc(C(=O)Nc2ccccc2I)cc1C(=O)Nc1ccccc1I | 300 nM | 
COc1ccc(C(=O)Nc2ccccc2Cc2ccccc2)cc1C(=O)Nc1ccccc1Cc1ccccc1 | 20 nM | 10
COc1ccc(C(=O)Nc2ccccc2CC#N)cc1C(=O)Nc1ccccc1CC#N | 590 nM | 
COc1cccc(NC(=O)c2ccc(OC)c(C(=O)Nc3cccc(OC)c3)c2)c1 | 490 nM | 
CCOc1cccc(NC(=O)c2ccc(OC)c(C(=O)Nc3cccc(OCC)c3)c2)c1 | 810 nM | 
COc1ccc(C(=O)Nc2ccc(F)cc2)cc1C(=O)Nc1ccc(F)cc1 | 600 nM | 
COc1ccc(C(=O)Nc2ccc(Br)cc2)cc1C(=O)Nc1ccc(Br)cc1 | 510 nM | 
COc1ccc(C(=O)Nc2ccc(I)cc2)cc1C(=O)Nc1ccc(I)cc1 | 490 nM | 
COc1ccc(C(=O)Nc2ccc([N+](=O)[O-])cc2)cc1C(=O)Nc1ccc([N+](=O)[O-])cc1 | 750 nM | 
COc1ccc(C(=O)Nc2ccc(C)cc2)cc1C(=O)Nc1ccc(C)cc1 | 640 nM | 
COc1ccc(C(=O)Nc2ccc(C(C)=O)cc2)cc1C(=O)Nc1ccc(C(C)=O)cc1 | 670 nM | 
CCCCOc1ccc(NC(=O)c2ccc(OC)c(C(=O)Nc3ccc(OCCCC)cc3)c2)cc1 | 490 nM | 
COc1ccc(C(=O)Nc2ccccc2)cc1C(=O)Nc1ccccc1 | 770 nM | 
COc1ccc(C(=O)NCc2ccccc2)cc1C(=O)NCc1ccccc1 | 580 nM | 
COc1ccc(C(=O)NCCc2ccccc2)cc1C(=O)NCCc1ccccc1 | 240 nM | 
COc1ccc(C(=O)NCc2cccnc2)cc1C(=O)NCc1cccnc1 [PICOTAMIDE] | 760 nM | 
